This note sets out measurements from ChEMBL document CHEMBL1133514, “Activation mechanisms of nucleoside phosphoramidate prodrugs” (J Med Chem, 2000).

Series [1] can be described thus: Rate constants determined using 31P NMR Kinetics experiments at 37 degrees Centigrade. Format: ADME. In a few lines:
(§1)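 Compound (0.015-0.076 mmol) dissolved in about 90 µL CH3CN or THF, then diluted to 0.50 mL with 0.1-0.4 M cacodylate or acetate buffer; pH 7.4 target (7.0-8.0 accepted), 37 °C. Monitored by 31P NMR every 2.5 min for 30 min, then every 5 min; relative peak areas fitted by least squares to first-order kinetics to give rate constants and t1/2.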

A short description of series [2]: Half-life period for the compound was determined. It is filed as ADME. The method, boiled down:
as §1

As usually defined, the half-life is the time needed for the level to fall by half in the phase considered. Low values mean rapid decline, high ones slow decline.

With `O=P(O)(OCC1CCCO1)On1nnc2ccccc21` (centres undefined), the K in series [1] amounted to 0.011 min⁻¹. In series [2], this molecule registered a half-life of 61 min.
In the same order, the values of `COP(=O)(OCC1CCCO1)N(C)CCO` (centres undefined) are 0.43 min⁻¹ and 1.6 min.
The molecule `CN(CCBr)P(=O)(OCC1CCCO1)On1nnc2ccccc21` (centres undefined) registered a K in series [1] of 0.094 min⁻¹. The half-life in series [2] came to 7.4 min.
For `Cc1cn([C@H]2C[C@H](O)[C@@H](COP(=O)(On3nnc4ccccc43)N(C)CCBr)O2)c(=O)[nH]c1=O` (some centres undefined) the same measures were 0.15 min⁻¹ and 4.7 min.
In the same order, the values of `CCN(CC)CC.Cc1cn([C@H]2C[C@H](O)[C@@H](COP(=O)(O)N(C)CCBr)O2)c(=O)[nH]c1=O` are 0.19 min⁻¹ and 3.7 min.
For `Cc1cn([C@H]2C[C@H](O)[C@@H](COP(=O)(O)On3nnc4ccccc43)O2)c(=O)[nH]c1=O` the same measures were 0.0042 min⁻¹ and 164 min.
In series [1], `Cc1cn([C@H]2C[C@H](O)[C@@H](COP(=O)(O)N(C)CCBr)O2)c(=O)[nH]c1=O` registered a K of 0.2 min⁻¹. In series [2], this molecule returned a half-life of 3.4 min.
